# Test results taken from ChEMBL document CHEMBL4334488 (J Med Chem, 2019).
# What was measured:
# [1] = target: T1, Histamine H3 receptor (Homo sapiens, UniProt Q9Y5N1); experiment: Displacement of 3 nM [3H]Nalpha-methylhistamine from human H3R expressed in Sf9 cell membranes co-expressing Gia2 and beta1gamma2 by competition binding assay
# How it was run: (§1)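 Competition binding on Sf9 membranes in 100 μL with 0.2% BSA. Membrane protein: 5−25 μg (H4R), 24−35 μg (H3R), 15 μg (H2R), 23 μg (H1R). Normalized total binding was plotted against log competitor. Two to four independent experiments, each in triplicate.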
# [2] = Chemical stability in PBS buffer at pH 7.4 at 200 uM at 23 degC measured over 24 hrs by RP-HPLC analysis; type: physicochemical; conditions: pH 7.4, 24 h
# How it was run: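 Compounds diluted to 200 μM in PBS pH 7.4 from a 10 mM DMSO stock, incubated at 23 °C for 24 h, and analysed by RP-HPLC with detection at 220 nm.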
# [3] = target: T1, Histamine H3 receptor; experiment: Displacement of 2 nM [3H]UR-PI294 from human H3R expressed in Sf9 cell membranes co-expressing Gia2 and beta1gamma2 by competition binding assay
# How it was run: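 Competition binding on Sf9 membranes in 100 μL with 0.2% BSA. Membrane protein: 5−25 μg (H4R), 24−35 μg (H3R), 15 μg (H2R), 23 μg (H1R). […] Normalized total binding was plotted against log competitor. Two to four independent experiments, each in triplicate.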
# [4] = target: T2, Histamine H4 receptor (Homo sapiens, UniProt Q9H3N8); experiment: Displacement of 40 nM [3H]-histamine from human H4R expressed in Sf9 cell membranes co-expressing Gia2 and beta1gamma2 by competition binding assay; how it was run: as §1
# T2 sequence (Q9H3N8 whole entry): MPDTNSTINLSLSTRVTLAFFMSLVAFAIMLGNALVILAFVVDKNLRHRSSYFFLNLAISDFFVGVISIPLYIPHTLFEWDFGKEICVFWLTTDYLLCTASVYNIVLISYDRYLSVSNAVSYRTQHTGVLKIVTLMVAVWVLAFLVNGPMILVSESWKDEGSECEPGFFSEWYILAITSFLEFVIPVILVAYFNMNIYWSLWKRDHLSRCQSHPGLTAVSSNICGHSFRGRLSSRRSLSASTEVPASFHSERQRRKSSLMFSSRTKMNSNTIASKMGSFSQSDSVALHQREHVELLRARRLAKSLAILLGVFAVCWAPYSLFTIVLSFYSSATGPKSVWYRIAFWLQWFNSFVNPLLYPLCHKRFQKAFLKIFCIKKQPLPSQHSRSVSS
# [5] = target: T2, Histamine H4 receptor; experiment: Agonist activity at human H4R by [35S]-GTPgammaS-binding assay; type: functional
# [6] = target: T3, Histamine H4 receptor (Mus musculus, UniProt Q91ZY2); experiment: Agonist activity at mouse H4R by [35S]-GTPgammaS-binding assay; type: functional
# T3 sequence (Q91ZY2 whole entry): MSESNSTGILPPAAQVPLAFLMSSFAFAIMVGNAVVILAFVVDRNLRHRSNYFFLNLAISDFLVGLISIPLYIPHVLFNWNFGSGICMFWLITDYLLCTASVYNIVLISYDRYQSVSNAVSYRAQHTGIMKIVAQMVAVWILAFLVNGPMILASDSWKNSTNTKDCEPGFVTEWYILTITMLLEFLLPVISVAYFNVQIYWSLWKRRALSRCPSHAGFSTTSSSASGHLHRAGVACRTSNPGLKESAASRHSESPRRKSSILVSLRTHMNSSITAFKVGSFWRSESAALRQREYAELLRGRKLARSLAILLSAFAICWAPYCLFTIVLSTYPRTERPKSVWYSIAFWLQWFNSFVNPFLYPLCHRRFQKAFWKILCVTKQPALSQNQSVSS
# [7] = target: Histamine H2 receptor (Homo sapiens, UniProt P25021); experiment: Displacement of 20 nM [3H]UR-DE257 from human H2R expressed in Sf9 cell membranes co-expressing GsalphaS by competition binding assay; how it was run: as §1
# Sequence of Histamine H2 receptor (P25021 whole entry): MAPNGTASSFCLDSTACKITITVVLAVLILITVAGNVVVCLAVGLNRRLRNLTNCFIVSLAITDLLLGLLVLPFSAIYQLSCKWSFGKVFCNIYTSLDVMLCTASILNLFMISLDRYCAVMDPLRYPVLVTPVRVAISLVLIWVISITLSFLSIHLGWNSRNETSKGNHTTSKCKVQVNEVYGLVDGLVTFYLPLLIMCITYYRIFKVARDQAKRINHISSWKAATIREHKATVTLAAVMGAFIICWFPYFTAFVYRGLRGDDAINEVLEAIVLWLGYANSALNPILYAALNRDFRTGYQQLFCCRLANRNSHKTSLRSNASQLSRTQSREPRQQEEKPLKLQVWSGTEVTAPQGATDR
# [8] = organism: Homo sapiens; experiment: Selectivity index, ratio of Ki for displacement of 2 nM [3H]UR-PI294 from human H3R expressed in Sf9 cell membranes co-expressing Gia2 and beta1gamma2 by competition binding assay to Ki for displacement of 40 nM [3H]-histamine from human H4R expressed in Sf9 cell membranes co-expressing Gia2 and beta1gamma2 by competition binding assay
# [9] = target: Histamine H1 receptor (Homo sapiens, UniProt P35367); experiment: Displacement of 5 nM [3H-pyrilamine from human H1R expressed in Sf9 cell membranes co-expressing RGS4 by competition binding assay; how it was run: as §1
# Sequence of Histamine H1 receptor (P35367 whole entry, looked up): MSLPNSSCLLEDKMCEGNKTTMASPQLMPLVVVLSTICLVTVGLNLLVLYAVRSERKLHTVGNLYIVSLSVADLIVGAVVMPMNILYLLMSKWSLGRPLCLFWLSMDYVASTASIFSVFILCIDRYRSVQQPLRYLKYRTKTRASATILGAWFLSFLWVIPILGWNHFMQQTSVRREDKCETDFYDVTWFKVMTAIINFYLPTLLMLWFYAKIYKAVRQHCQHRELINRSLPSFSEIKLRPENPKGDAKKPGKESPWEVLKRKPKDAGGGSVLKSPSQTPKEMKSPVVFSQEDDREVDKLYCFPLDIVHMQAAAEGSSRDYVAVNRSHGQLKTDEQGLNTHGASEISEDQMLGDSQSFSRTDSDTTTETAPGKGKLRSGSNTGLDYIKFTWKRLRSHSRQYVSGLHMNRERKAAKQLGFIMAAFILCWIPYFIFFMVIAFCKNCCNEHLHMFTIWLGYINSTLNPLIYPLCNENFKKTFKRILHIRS
# [10] = organism: Homo sapiens; experiment: Selectivity index, ratio of Ki for [3H]UR-DE257 from human H2R expressed in Sf9 cell membranes co-expressing GsalphaS by competition binding assay to Ki for displacement of 40 nM [3H]-histamine from human H4R expressed in Sf9 cell membranes co-expressing Gia2 and beta1gamma2 by competition binding assay
# [11] = target: Histamine H4 receptor (Rattus norvegicus) (UniProt Q91ZY1)
# Sequence of Histamine H4 receptor (Rattus norvegicus) (Q91ZY1 whole entry): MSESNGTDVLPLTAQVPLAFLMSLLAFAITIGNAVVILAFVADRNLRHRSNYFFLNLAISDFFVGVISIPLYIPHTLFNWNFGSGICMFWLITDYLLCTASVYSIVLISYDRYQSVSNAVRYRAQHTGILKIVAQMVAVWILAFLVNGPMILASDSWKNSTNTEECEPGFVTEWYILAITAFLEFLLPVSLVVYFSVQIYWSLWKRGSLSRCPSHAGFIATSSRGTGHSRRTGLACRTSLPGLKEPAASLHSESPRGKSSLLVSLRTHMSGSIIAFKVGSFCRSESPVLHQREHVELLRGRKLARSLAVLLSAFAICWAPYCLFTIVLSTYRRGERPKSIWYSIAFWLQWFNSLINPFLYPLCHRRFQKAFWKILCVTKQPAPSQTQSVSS
# [12] = target: T2, Histamine H4 receptor
# [13] = target: T4, Histamine H4 receptor (Mus musculus) (UniProt Q91ZY2)
# T4 sequence (whole entry): T3 sequence (Q91ZY2 whole entry)
# [14] = target: T2, Histamine H4 receptor; experiment: Binding affinity to human H4R
# [15] = Chemical stability in EtOH/H2O (70:30) at -20 degC measured over 11 months; type: physicochemical; conditions: 8035.5 h
# How it was run: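 Radioligand stored in EtOH/H2O 70:30 at −20 °C. Radiochemical purity was checked by HPLC with UV and radiometric detection after spiking with the unlabeled compound, 4 days after synthesis and again after 11 months.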
# T1 sequence (Q9Y5N1 whole entry): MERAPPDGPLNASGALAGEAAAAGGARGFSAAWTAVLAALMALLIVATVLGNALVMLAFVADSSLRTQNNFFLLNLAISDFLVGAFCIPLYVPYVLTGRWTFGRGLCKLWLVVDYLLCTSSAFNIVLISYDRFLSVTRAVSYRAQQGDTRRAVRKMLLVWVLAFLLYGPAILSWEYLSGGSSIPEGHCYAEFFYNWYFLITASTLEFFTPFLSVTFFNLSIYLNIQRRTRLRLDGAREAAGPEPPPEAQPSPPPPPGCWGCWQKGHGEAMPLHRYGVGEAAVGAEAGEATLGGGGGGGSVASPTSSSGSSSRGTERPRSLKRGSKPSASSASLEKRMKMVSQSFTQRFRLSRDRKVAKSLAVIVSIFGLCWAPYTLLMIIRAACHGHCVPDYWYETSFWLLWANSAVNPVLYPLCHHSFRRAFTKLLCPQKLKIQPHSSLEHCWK
SMILES,Ki [1] [nM],Ki [3] [nM],Ki [9] [nM],also measured
CC(C)(C)CNc1nccc(N2CCc3nc[nH]c3C2)n1.O=C(O)C(F)(F)F.O=C(O)C(F)(F)F,3.31,,,Stability [2]: Stable
CC(C)(C)CNc1nccc(NCCc2c[nH]cn2)n1,,9.55,,Ki [4]: 204 nM
CC(C)(C)CNc1nccc(N2CCCN(C(=N)N)CC2)n1,> 10000,,,
CCC(=O)N[C@@H]1CCN(c2ccnc(NCC(C)(C)C)n2)C1,3020,3020,,
NC(=NCc1ccc(Cl)cc1)SCCCc1cnc[nH]1 [CLOBENPROPIT],,,,EC50 [5]: 22.4 nM; EC50 [6]: 851 nM
CC(C)(C)CNc1nccc(NC2CCNCC2)n1,3470,3470,> 10000,Ki [7]: > 10000 nM; Ratio Ki [8]: 1.6; Ki [4]: 1910 nM; Ratio Ki [10]: > 4.7
CC(C)(C)CNc1nccc(N2CC[C@@H](N)C2)n1,13.8,,,
CC(C)(C)CNc1nccc(N2CCNCC2)n1,> 10000,,,
CC(C)(C)CNc1nccc(N2CCN(CCN)CC2)n1,> 10000,,,
CC(C)(C)CNc1nccc(N2CCN(C(=N)N)CC2)n1,6030,,> 1000,
S=C(NC1CCCCC1)N1CCC(c2cnc[nH]2)CC1,,,,pKb [11]: 6.44; pKb [12]: 6.83; pKb [13]: 7.12
CN(C)[C@@H]1CCN(c2ccnc(NCC(C)(C)C)n2)C1.O=C(O)C(F)(F)F.O=C(O)C(F)(F)F,,,> 10000,Stability [2]: Stable
CC(C)(C)CNc1nccc(NCCN)n1,692,,> 1000,
CC(C)(C)CNc1nccc(N2CCCNCC2)n1,,537,,
CN[C@@H]1CCN(c2ccnc(NCC(C)(C)C)n2)C1,27.5,27.5,,
NC(=NCCc1ccc(I)cc1)SCCCc1cnc[nH]1 [IODOPHENPROPIT],,,,Ki [14]: 12.6 nM
CC(C)(C)CNc1nccc(NCCCc2c[nH]cn2)n1,,9.33,,
CN1CCN(c2ccnc(NCC(C)(C)C)n2)CC1,5500,,,
Cc1[nH]cnc1CSCCNc1ccnc(NCC(C)(C)C)n1,> 10000,,> 1000,
CC(C)(C)CNc1nccc(N2CC[C@@H](NC(=N)N)C2)n1.O=C(O)C(F)(F)F.O=C(O)C(F)(F)F,1120,,> 10000,Stability [2]: Stable
CC(C)(C)CNc1nccc(NC2CCNC2)n1 (stereo not given),204,204,> 10000,
N=C(NCc1ccc(Cl)cc1)SCCCc1c[nH]cn1,,,,pKb [11]: 6.28
CN1CCCN(c2ccnc(NCC(C)(C)C)n2)CC1.O=C(O)C(F)(F)F.O=C(O)C(F)(F)F,2400,,> 10000,Stability [2]: Stable
CC(C)(C)CNc1nccc(NCCCN)n1,5620,5620,> 10000,
O=C(O)C(F)(F)F.O=C(O)C(F)(F)F.[3H]C([3H])([3H])N(C)[C@@H]1CCN(c2ccnc(NCC(C)(C)C)n2)C1,,,,Stability [15]: Stable
